Source: ChEMBL document CHEMBL3739301, “Design, synthesis and biological evaluation of tricyclic diterpene derivatives as novel neuroprotective agents against ischemic brain injury” (Eur J Med Chem, 2015)
Calls of active or inactive are those of the source. The calls are words filed in the database; no cut-off is given here.

Assays:
Rattus norvegicus [1] = assay: Toxicity in Sprague-Dawley rat transient middle cerebral artery occlusion model at 10 mg/kg, iv; type: organism-based; conditions: in vivo
[2] = Neuroprotective activity against glutamate-induced neuronal cell death in Sprague-Dawley rat CGN cells assessed as cell viability at 10 uM preincubated for 24 hrs followed by glutamate challenge measured after 24 hrs by MTT assay (reference value: 40.4%); type: functional; conditions: read-out: Activity
[3] = Neuroprotective activity against oxygen-glucose deprivation-induced neuronal cell death in Sprague-Dawley rat CGN cells assessed as cell viability at 10 uM preincubated for 24 hrs followed by induction of oxygen-glucose deprivation measured after 24 hrs by MTT assay (reference value: 48.7%); type: functional; conditions: read-out: Activity
[4] = Neuroprotective activity against glutamate-induced neuronal cell death in Sprague-Dawley rat CGN cells at 10 uM preincubated for 24 hrs followed by glutamate challenge measured after 24 hrs relative to control; type: functional
neuronal [5] = assay: Neuroprotective activity against glutamate-induced neuronal cell death in Sprague-Dawley rat CGN cells assessed as increase in cell viability preincubated for 24 hrs followed by glutamate challenge measured after 24 hrs by MTT assay; type: functional, cell-based
[6] = Neuroprotective activity against oxygen-glucose deprivation-induced neuronal cell death in Sprague-Dawley rat CGN cells assessed as cell viability at 1 uM preincubated for 24 hrs followed by induction of oxygen-glucose deprivation measured after 24 hrs by MTT assay (reference value: 48.7%); type: functional; conditions: read-out: Activity
[7] = Neuroprotective activity against oxygen-glucose deprivation-induced neuronal cell death in Sprague-Dawley rat CGN cells at 10 uM preincubated for 24 hrs followed by induction of oxygen-glucose deprivation measured after 24 hrs relative to control; type: functional
[8] = Neuroprotective activity against nutrient deprivation-induced neuronal cell death in Sprague-Dawley rat CGN cells at 10 uM preincubated for 24 hrs followed by induction of nutrient deprivation measured after 24 hrs relative to control; type: functional
Procedure, shortened: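 Primary rat cerebellar granule neurons (8-day-old Sprague-Dawley pups, DIV 6-8) pretreated 24 h with compound (0.1% DMSO final), then deprived of B27 serum substitute for 24 h. MTT viability (0.5 mg/ml, 4 h) read at 570 nm against control = 100%; neuroprotection percentage derived from the basal deprived value; mean ± SD, n = 3.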

[9] = Neuroprotective activity in Sprague-Dawley rat CGN cells assessed as upregulation of HO-1 expression after 24 hrs by Western blot analysis; type: functional, cell-based
Procedure, shortened: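 Primary granule neurons treated with a concentration series for 24 h, lysed in RIPA buffer, protein by BCA. Separated on 15% SDS-PAGE, transferred to PVDF, blocked in 5% BSA. Primary antibody overnight at 4 °C, secondary 30 min at room temperature; chemiluminescent detection. HO-1 quantified by densitometry normalized to β-actin. n = 3, mean ± SD.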

neuronal [10] = assay: Neuroprotective activity against glutamate-induced neuronal cell death in Sprague-Dawley rat CGN cells assessed as increase in SOD level at 10 uM preincubated for 24 hrs followed by glutamate challenge measured after 24 hrs; type: functional, cell-based
neuronal [11] = assay: Neuroprotective activity against glutamate-induced neuronal cell death in Sprague-Dawley rat CGN cells assessed as increase in GSH level at 10 uM preincubated for 24 hrs followed by glutamate challenge measured after 24 hrs; type: functional, cell-based
Procedure, shortened: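 Granule neurons pretreated 24 h with […] compound, then […] for 24 h. Lysed in buffer containing protease inhibitor cocktail; protein determined by BCA. SOD activity and GSH level measured with commercial kits. n = 3, mean ± SD.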

[12] = Permeability of the compound at 25 ug/ml after 18 hrs by PAMPA assay; type: ADME; conditions: read-out: permeability
[13] = Cytotoxicity against Sprague-Dawley rat CGN cells at <10 uM after 72 hrs by MTT assay; type: cell-based
Procedure, shortened: (§1)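 Primary cerebellar granule neurons from 8-day SD rat pups; cytosine arabinoside […] added at 24 h, used at DIV 6–8. Cells exposed to a concentration series for 72 h, 0.1% DMSO final. Viability by MTT (0.5 mg/ml, 4 h, 37 °C); formazan dissolved in DMSO, OD 570 nm. n = 3, mean ± SD.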

[14] = Cytotoxicity against Sprague-Dawley rat CGN cells at 50 to 100 uM after 72 hrs by MTT assay; type: cell-based; procedure, shortened: as §1
Rattus norvegicus [15] = assay: Anti-ischemic activity in Sprague-Dawley rat transient middle cerebral artery occlusion model assessed as reduction in infarct volume at 10 mg/kg, iv administered for 2 to 6 hrs post middle cerebral artery occlusion measured at 24 hrs by TTC staining-based morphometric analysis; type: organism-based; design: scale not given: the % may be the effect or the level left; conditions: in vivo
Procedure, shortened: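 Male Sprague-Dawley rats (260-280 g), middle cerebral artery occluded 2 h by intraluminal nylon monofilament, then reperfused; body temperature held at 37 C. Drug given iv at 2, 4 and 6 h after ischemia onset (test agent in DMSO, edaravone in saline; vehicle controls). Neurological scoring at 24 h; 2 mm coronal slices stained with 2% TTC 20 min at 37 C, formalin-fixed; infarct volume by morphometry; n = 8-12.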

Rattus norvegicus [16] = assay: Anti-ischemic activity in Sprague-Dawley rat transient middle cerebral artery occlusion model assessed as reduction in neurological deficit at 10 mg/kg, iv administered for 2 to 6 hrs post middle cerebral artery occlusion measured at 24 hrs; type: functional, organism-based
Procedure, shortened: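 Male SD rats (260–280 g); intraluminal nylon suture (~0.26 mm, round tip) occluded MCA for 2 h, then withdrawn for reperfusion, body temperature held at 37 °C. Given iv at 2, 4 and 6 h after ischemia onset; 10 mg/kg in DMSO or 3 mg/kg in saline; DMSO or saline vehicle controls. Neurological score at 24 h after MCAO; n = 8–12, mean ± SD.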

Rattus norvegicus [17] = assay: Antioxidant activity in Sprague-Dawley rat transient middle cerebral artery occlusion model assessed as […] in GSH level in ipsilateral cortex at 10 mg/kg, iv measured at 24 hrs post middle cerebral artery occlusion; type: functional, organism-based
Procedure, shortened: (§2)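 Rat tMCAO: 2 h suture occlusion, then reperfusion. Dosing iv at 2, 4 and 6 h after onset, 10 mg/kg (DMSO) or 3 mg/kg (saline). At 24 h the ipsilateral cortex was lysed in RIPA buffer and protein quantified by BCA. GSH concentration and SOD activity were then measured with commercial kits.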

Rattus norvegicus [18] = assay: Antioxidant activity in Sprague-Dawley rat transient middle cerebral artery occlusion model assessed as […] in SOD level in ipsilateral cortex at 10 mg/kg, iv measured at 24 hrs post middle cerebral artery occlusion; type: functional, organism-based; procedure, shortened: as §2

With `CCCCNC(=O)c1cc2c(cc1OC)[C@@]1(C)CC[C@H](O)C(C)(C)[C@@H]1CC2` the Activity (Rattus norvegicus [1]) was “Non-toxic”, the viability at 10 µM [2] was 94.1% and the viability at 10 µM [3] was 87.4%. For the same molecule, the Activity [4] was 90.1%, the Activity (neuronal [5]) was “Dose-dependent effect” and the viability at 1 µM [6] was 58.9%. For the same molecule, the Activity [7] was 75.4%, the Activity [8] was 25.9% and the Activity [9] was “Dose-dependent effect”. The Activity (neuronal [10]) was “Active”, the Activity (neuronal [11]) was “Active” and the Papp at 18 h, 25 ug/ml [12] was 11.3 ×10⁻⁶ cm/s. For the same molecule, the Activity [13] was “Non-toxic”, the Activity [14] was “Toxic” and the Activity (Rattus norvegicus [15]) was 44%. The Activity (Rattus norvegicus [16]) was “Active”, the Activity (Rattus norvegicus [17]) was “Active” and the Activity (Rattus norvegicus [18]) was “Active”.
